One series deals with Cytochrome P450 2C19 (Homo sapiens, UniProt P33261). Kind of series: Inhibition of human CYP2C19. In kind it is ADME. Summed up: (§1)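 Pooled human liver microsomes (0.25 mg/mL) with NADPH (1 mM) and five pooled probe substrates (testosterone, diclofenac, dextromethorphan, mephenytoin, phenacetin). Test compound ran at eight concentrations, 0.31−40 μM, 20 min at 37 °C, with pooled control inhibitors in parallel. Isoform-specific metabolites were measured by LC-MS/MS.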

Series [1] in a line: Stability in rat liver microsomes assessed as compound remaining at 1 uM after 60 mins. In kind it is ADME, Microsome. The conditions noted are these: read-out: Stability. Summed up:
(§2)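 Pooled liver microsomes (0.5 mg/mL) were premixed with 0.1 M phosphate buffer pH 7.4, 6.5 mM MgCl2 and test compound (1 μM final, 0.2% DMSO). NADPH (1 mM) started the reaction at 37 °C, in duplicate. Minus-NADPH and testosterone controls were included. Aliquots were taken at 0, 5, 15, 30 and 60 min and quenched in acetonitrile containing internal standard.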
(In general: Microsomes from liver hold many membrane-bound enzymes, among them those of drug oxidation.)

A short description of series [2]: Cmax in athymic nude mouse at 100 mg/kg, po. More on the design: dose 100 mg/kg, route oral. In kind it is ADME, organism-based. The conditions noted are these: in vivo. Summed up:
(§3)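 Single-dose PK. Rats: male Sprague−Dawley, jugular-catheterized, 1 mg/kg iv in 3:1 PEG400/water (n = 2) and 10 mg/kg po in Pharmatek #6 (n = 3). Female athymic nude mice: 100 mg/kg po in Pharmatek #6 (n = 3). Beagle dogs and male cynomolgus monkeys (n = 3): crossover, 1 mg/kg iv and 10 mg/kg po in 22% HPβCD, overnight fast. Plasma LC-MS/MS to 24 h; noncompartmental parameters, mean ± SD.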

A short description of series [3]: Tmax in athymic nude mouse at 100 mg/kg, po. The format is ADME, organism-based. On the set-up: dose 100 mg/kg, route oral. The note with it: in vivo. Summed up: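 Female athymic nude mice (20–25 g, n = 3) received a single oral dose of 100 mg/kg in Pharmatek #6, calculated as free base. Blood was drawn into K3EDTA at 15 and 30 min and at 1, 2, 4, 6 and 24 h. Plasma was analyzed by LC-MS/MS. Parameters came from noncompartmental linear-trapezoidal analysis; mean ± SD reported.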

In another series the test system is COLO 205. Kind of series: Antitumor activity against human COLO205 cells xenografted in athymic nude mouse at 30 mg/kg, po bid for 14 days. In kind it is functional, organism-based. On the set-up: dose 30 mg/kg. Summed up: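 Athymic nude mice carried subcutaneous flank Colo-205 xenografts (1 × 10^6 cells), randomized at 150−200 mm3 (n = 10/group). Oral dosing BID for 14 days in 22% HPβCD against vehicle controls. Caliper volumes W2(L/2) taken three times weekly. Partial regression: volume fell in ≥3 successive measurements to below the starting volume while the tumor stayed palpable.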

The target of series [4] is Serine/threonine-protein kinase B-raf (Homo sapiens, UniProt P15056, V600E).
Series [5] addresses RAF proto-oncogene serine/threonine-protein kinase (Homo sapiens, UniProt P04049). Nature of the series: Inhibition of CRAF in human HEK293 cells after 1 hr by competition binding assay. The format is cell-based. The procedure, abridged:
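KINOMEscan competition binding. Binding reactions run at rt for 1 h. Kinase not bound to compound is captured on an immobilized affinity ligand and quantified by qPCR.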

The next series deals with Cytochrome P450 2D6 (Homo sapiens, UniProt P10635). Kind of series: Inhibition of human CYP2D6. In kind it is ADME. Summed up:
as §1

Series [6] can be described thus: Oral bioavailability in Cynomolgus monkey at 10 mg/kg. The format is ADME, organism-based, Macaca fascicularis. The conditions noted are these: in vivo. The procedure, abridged:
(§4)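 Male non-naive cynomolgus monkeys (2.6–3.4 kg) and beagle dogs (10.3–11.9 kg), n = 3 each, were dosed in a crossover design with a ≥7-day washout. Doses were 10 mg/kg by nasogastric gavage and 1 mg/kg as a saphenous iv bolus, both free base in 22% HPβCD. Animals were fasted overnight until about 4 h post dose. Femoral plasma was sampled from predose to 24 h and analyzed by LC-MS/MS. Parameters came from noncompartmental analysis; mean ± SD reported.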

Series [7] addresses Macrophage colony-stimulating factor 1 receptor (Homo sapiens, UniProt P07333). Nature of the series: Inhibition of CSF1R in human HEK293 cells after 1 hr by competition binding assay. In kind it is cell-based. The procedure, abridged:
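Unbound kinase was captured on immobilized affinity ligand and quantified by qPCR. Kd came from eleven serial 3-fold dilutions, as the mean of duplicates.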

Series [8] in a line: Cmax in Cynomolgus monkey at 10 mg/kg, po. The format is ADME, organism-based, Macaca fascicularis. More on the design: dose 10 mg/kg, route oral. The note with it: in vivo. The procedure, abridged:
as §3

Series [9] relates to Liver. Kind of series: Intrinsic clearance in dog liver microsomes. The format is ADME, Canis lupus familiaris, Microsome. Summed up: as §2
The subject of series [10] is Mus musculus. Kind of series: Toxicity in athymic nude mouse xenografted with human COLO205 cells at 10 mg/kg, po bid for 14 days measured upto 1 week post dosing. On the set-up: dose 10 mg/kg, route oral. In kind it is organism-based, COLO 205. The note with it: in vivo. The procedure, abridged:
(§5)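 Athymic nude mice (20–25 g) were inoculated subcutaneously in the flank with 1×10^6 Colo-205 cells. At 150–200 mm3 they were randomized (n = 10/group) to oral vehicle (22% HPβCD) or 10, 30 or 100 mg/kg BID for 14 days. Calipers were used three times weekly. Body weight and behavior were monitored, with 7–10 days of follow-up after dosing. Partial regression meant volume falling in ≥3 successive measurements, ending below baseline but still palpable.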
Background: A xenograft is tissue or cells of one species grown in another, often human tumour cells in immunodeficient mice.

Series [11] has as its system Mus musculus. Kind of series: Toxicity in athymic nude mouse xenografted with human COLO205 cells at 30 mg/kg, po bid for 14 days. The format is organism-based, COLO 205. More on the design: dose 30 mg/kg, route oral. The note with it: in vivo, 336 h. Summed up: as §5
In the next series the test system is Hs-578T. Kind of series: Cytotoxicity against human Hs578T cells expressing wild type BRAF after 72 hrs by cell titer blue assay. In kind it is functional, cell-based. The procedure, abridged:
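Cells were grown in ATCC-recommended media and kept overnight in 0.5% serum. They were then exposed to compound for 72 h, and Cell Titer Blue was added for 3 h. EC50 came from fluorometric concentration−response curves, run in duplicate and repeated at least once.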

The nature of series [12]: Tmax in Cynomolgus monkey at 10 mg/kg, po. The note with it: in vivo. More on the design: dose 10 mg/kg, route oral. The format is ADME, organism-based, Macaca fascicularis. Summed up:
as §4

Series [13] can be described thus: Half life in Cynomolgus monkey liver microsomes. The format is ADME, Macaca fascicularis, Microsome. The procedure, abridged: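 Pooled liver microsomes (0.5 mg/mL) in 0.1 M phosphate pH 7.4 with 6.5 mM MgCl2 and compound at 1 μM (0.2% DMSO). NADPH (1 mM) started the reaction at 37 °C, with minus-NADPH and testosterone controls. Aliquots taken at 0, 5, 15, 30 and 60 min were quenched in acetonitrile; duplicates.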

Series [14] is described as follows: Half life in Cynomolgus monkey at 1 mg/kg, iv and 10 mg/kg, po. The format is ADME, organism-based, Macaca fascicularis. The conditions noted are these: in vivo. Summed up:
as §3

For series [15], the system named is Liver. Kind of series: Intrinsic clearance in mouse liver microsomes. In kind it is ADME, Microsome.
The test system of series [16] is Mus musculus. Nature of the series: Inhibition of BRAF V600E mutant-mediated MEK phosphorylation in human COLO205 cells xenografted in athymic nude mouse at 55 mg/kg, po after 10 hrs. In kind it is functional. The note with it: COLO 205, 10 h. Summed up:
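Mice bearing Colo-205 xenografts got one oral dose in 22% HPβCD; vehicle controls were run. Tumors were collected at time points over 24 h and lysed. pMEK and total MEK in the lysates were measured by immunoblotting and ELISA, and pMEK was normalized to total MEK.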

Series [17] in a line: Terminal half life in Sprague-Dawley rat at 1 mg/kg, iv and 10 mg/kg, po. In kind it is ADME, organism-based. The note with it: in vivo, read-out: beta t1/2 (converted). Summed up: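 Male Sprague-Dawley rats (250–350 g, jugular-catheterized) received a single dose either iv at 1 mg/kg in 3:1 PEG400/water (n = 2) or po at 10 mg/kg in Pharmatek #6 (n = 3). Plasma was sampled at 5 min (iv only), 15 and 30 min, and 1, 2, 4, 6 and 24 h. Samples were analyzed by LC-MS/MS after acetonitrile precipitation. Parameters came from noncompartmental linear-trapezoidal analysis of individual animals.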

Series [18] in a line: Oral bioavailability in beagle dog at 10 mg/kg. In kind it is ADME, organism-based, Canis lupus familiaris. The conditions noted are these: in vivo. Summed up:
as §4

Calls of active or inactive are those of the source. The rule behind the calls is not given here.

In general, IC50 refers to the concentration at which inhibition is half-maximal. Broadly, the Cmax is the maximum level reached in the sampled fluid or tissue. Usually Tmax stands for the time at which the peak concentration occurs. As a reminder, the Kd is the free concentration of one partner at which half of the binding sites on the other are occupied at equilibrium, for simple one-to-one binding. In general, bioavailability refers to dose-corrected exposure relative to a reference, in per cent. The term EC50 denotes the concentration needed to bring the measured effect to its halfway point. One may read the inhibition in vivo as the share of the control response that was lost under treatment.

Sequence of Cytochrome P450 2C19 (P33261 whole entry, canonical isoform): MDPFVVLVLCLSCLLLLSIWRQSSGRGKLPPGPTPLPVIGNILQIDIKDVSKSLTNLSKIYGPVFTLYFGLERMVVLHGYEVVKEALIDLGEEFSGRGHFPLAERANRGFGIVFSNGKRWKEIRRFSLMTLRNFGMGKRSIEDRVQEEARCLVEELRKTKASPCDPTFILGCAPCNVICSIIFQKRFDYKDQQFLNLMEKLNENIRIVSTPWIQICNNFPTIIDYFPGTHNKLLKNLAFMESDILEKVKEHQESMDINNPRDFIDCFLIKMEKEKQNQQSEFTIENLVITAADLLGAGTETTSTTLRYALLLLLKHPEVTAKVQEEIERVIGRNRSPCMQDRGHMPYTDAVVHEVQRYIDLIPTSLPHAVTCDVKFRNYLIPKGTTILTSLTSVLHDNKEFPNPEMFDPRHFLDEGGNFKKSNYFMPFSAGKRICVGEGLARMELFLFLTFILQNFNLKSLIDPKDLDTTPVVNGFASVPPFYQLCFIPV
Sequence of Cytochrome P450 2D6 (P10635 whole entry): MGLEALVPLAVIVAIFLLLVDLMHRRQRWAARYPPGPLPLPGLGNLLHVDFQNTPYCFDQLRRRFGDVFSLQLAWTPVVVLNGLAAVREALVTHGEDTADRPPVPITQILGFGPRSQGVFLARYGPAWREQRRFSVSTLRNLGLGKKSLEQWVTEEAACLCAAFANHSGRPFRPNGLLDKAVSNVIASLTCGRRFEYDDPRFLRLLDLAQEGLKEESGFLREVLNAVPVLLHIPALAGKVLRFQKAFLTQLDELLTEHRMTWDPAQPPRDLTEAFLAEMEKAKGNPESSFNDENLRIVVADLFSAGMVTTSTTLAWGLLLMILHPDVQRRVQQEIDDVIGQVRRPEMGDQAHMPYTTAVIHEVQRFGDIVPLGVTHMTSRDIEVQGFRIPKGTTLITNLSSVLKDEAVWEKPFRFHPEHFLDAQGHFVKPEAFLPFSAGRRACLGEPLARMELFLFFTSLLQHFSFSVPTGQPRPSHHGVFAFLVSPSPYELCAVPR
Sequence of Serine/threonine-protein kinase B-raf (P15056 2-766 V600E limits assumed): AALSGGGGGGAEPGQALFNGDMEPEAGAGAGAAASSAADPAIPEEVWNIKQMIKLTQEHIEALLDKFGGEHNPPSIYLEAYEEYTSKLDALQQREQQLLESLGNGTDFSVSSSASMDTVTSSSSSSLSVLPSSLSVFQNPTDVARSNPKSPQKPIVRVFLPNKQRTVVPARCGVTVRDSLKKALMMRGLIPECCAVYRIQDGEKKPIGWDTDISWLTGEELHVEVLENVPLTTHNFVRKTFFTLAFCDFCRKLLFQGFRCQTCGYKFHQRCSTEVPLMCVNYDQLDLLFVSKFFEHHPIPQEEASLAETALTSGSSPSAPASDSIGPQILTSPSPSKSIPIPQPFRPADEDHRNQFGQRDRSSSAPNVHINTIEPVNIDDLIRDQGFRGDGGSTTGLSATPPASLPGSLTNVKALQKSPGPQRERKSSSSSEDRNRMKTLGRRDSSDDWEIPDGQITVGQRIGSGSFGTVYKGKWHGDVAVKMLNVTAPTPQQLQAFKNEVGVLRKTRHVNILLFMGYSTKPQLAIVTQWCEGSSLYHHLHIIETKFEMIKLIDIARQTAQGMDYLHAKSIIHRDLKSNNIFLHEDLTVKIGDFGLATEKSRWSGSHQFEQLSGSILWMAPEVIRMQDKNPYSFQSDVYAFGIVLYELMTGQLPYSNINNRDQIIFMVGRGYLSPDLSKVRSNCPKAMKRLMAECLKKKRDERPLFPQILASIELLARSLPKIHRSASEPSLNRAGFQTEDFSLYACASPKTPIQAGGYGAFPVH
Sequence of Macrophage colony-stimulating factor 1 receptor (P07333 whole entry): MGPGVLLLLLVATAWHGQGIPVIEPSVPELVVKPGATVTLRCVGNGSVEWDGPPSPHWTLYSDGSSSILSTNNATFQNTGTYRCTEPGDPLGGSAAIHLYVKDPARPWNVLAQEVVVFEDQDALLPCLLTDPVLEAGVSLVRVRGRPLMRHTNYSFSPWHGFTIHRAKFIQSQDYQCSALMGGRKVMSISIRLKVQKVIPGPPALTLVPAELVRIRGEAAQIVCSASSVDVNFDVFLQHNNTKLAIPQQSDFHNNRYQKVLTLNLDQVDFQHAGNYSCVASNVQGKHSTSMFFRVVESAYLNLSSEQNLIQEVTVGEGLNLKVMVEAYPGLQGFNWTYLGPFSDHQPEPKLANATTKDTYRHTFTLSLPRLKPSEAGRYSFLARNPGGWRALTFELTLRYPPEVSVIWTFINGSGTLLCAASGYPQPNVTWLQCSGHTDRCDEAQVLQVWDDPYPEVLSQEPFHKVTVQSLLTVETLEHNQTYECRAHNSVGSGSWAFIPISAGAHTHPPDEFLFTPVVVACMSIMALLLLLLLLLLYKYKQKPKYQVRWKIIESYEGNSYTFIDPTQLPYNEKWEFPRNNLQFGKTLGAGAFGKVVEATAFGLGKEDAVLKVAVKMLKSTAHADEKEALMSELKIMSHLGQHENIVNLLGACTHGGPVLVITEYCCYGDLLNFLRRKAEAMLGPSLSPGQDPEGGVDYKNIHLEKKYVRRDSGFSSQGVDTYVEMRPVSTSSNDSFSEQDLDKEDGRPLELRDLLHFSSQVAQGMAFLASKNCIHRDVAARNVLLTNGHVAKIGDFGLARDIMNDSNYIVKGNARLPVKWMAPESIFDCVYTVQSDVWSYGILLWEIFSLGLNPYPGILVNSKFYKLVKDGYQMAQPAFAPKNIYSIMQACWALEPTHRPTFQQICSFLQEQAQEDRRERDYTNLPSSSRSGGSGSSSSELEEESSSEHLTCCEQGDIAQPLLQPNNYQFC
Sequence of RAF proto-oncogene serine/threonine-protein kinase (P04049 whole entry): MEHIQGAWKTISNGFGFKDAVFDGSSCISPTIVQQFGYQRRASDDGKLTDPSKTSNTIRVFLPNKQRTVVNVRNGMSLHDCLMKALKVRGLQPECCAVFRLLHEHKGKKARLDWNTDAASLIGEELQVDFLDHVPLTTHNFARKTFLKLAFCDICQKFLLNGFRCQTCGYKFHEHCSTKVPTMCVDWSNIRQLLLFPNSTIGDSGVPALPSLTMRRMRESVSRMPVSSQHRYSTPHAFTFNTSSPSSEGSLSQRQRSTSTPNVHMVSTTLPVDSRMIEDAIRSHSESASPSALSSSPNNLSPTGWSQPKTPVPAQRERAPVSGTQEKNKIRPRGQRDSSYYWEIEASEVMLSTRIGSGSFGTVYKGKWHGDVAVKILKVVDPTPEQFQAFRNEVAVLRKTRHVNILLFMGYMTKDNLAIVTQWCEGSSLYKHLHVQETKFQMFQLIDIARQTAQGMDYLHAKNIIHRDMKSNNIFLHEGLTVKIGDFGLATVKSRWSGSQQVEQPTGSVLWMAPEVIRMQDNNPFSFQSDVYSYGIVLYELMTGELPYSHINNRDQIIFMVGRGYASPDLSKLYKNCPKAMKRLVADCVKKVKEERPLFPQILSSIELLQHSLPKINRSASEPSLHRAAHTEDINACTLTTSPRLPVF

Turning to `COc1cc2ncnc(Oc3cccc(NC(=O)Nc4cc(C(C)(C)C(F)(F)F)on4)c3)c2cc1OC` [CEP-32496], the IC50 is 3400 nM against Cytochrome P450 2C19, 82 nM in series [4] and above 10000 nM against Cytochrome P450 2D6. Moreover, the remaining at 1 h, 1 µM in series [1] was determined as 81%. Moreover, the Cmax came out at 35.6 µM in series [2] and 4.3 µM in series [8]. The Tmax was 1.3 h in series [3] and 4 h in series [12]. In the series with COLO 205, the result was Active. Further, the Kd in series [5] came to 39 nM; in [7] it was 9 nM. Besides, the bioavailability in series [6] and in series [18] was 100% throughout. The CLH in the series with Liver [9] and in the series on Liver [15] was below 23 µL/min/mg each time. The Activity entry in the series with Mus musculus [10] and in the series on Mus musculus [11] was “Non-toxic” each time. Further, the response with Hs-578T was half-maximal at 2740 nM (EC50). Besides, the half-life in [13] is above 1 h; in [14], 4.9 h; in series [17], 7.8 h. This compound yielded an inhibition in vivo at 55 mg/kg with Mus musculus [16] of 57%.

Values taken from ChEMBL document CHEMBL2029242 (J Med Chem, 2012).
